High-throughput results as filed in PubChem.
OX1R antag-1 = blocks the human orexin 1 receptor; O43613; CHO/OX1R cells, Fluo-8 calcium fluorescence, orexin A; inhibition, % at 5 µM; 0.43% of 330,000 active;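 active means inhibition above its plate's threshold, mean inhibition of all tested compounds on the plate plus 3 SD, cut at about 37% in these data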;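 further: 0% = orexin A challenge wells and 100% = SB-334867-A antagonist wells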
Target sequence (O43613 whole entry, looked up): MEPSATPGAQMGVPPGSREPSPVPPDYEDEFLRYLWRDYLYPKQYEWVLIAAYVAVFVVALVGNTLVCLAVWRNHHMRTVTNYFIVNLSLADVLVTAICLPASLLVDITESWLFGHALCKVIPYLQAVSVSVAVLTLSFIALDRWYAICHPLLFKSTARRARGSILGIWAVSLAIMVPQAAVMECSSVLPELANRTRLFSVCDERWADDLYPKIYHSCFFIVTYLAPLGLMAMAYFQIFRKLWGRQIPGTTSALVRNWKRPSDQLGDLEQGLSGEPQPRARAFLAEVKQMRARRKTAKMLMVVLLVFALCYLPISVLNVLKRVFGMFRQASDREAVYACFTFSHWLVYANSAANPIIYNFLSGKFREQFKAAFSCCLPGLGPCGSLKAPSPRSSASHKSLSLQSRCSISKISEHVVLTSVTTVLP
CHO parental Ca = signal in parental CHO cells, OX1R antagonist counter-screen. parental CHO-K1, ATP-induced calcium, Fluo-8 fluorescence. inhibition, % at 5.6 µM. 0.63% of 330,000 active. AID 463079;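 active means inhibition above that plate's mean sample inhibition plus 3 SD, cut at about 26% in these data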;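 further: 0% = ATP-challenged DMSO wells and 100% = DMSO wells without ATP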
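Material: Parental CHO cells | Reagent: ATP | Compound dosing: Single nominal dose of 5.6 µM per compound | Detection: Intracellular calcium via Fluo-8 no-wash fluorescent dye | Read-out: % inhibition of ATP-induced calcium mobilization | Benchmarks: Low control ATP plus DMSO, high control DMSO only | Replicates: Singlicate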
TAAR1 agonist = agonists of human TAAR1; AID 624467; CHO RD-HGA16 TAAR1, Fluo-8 calcium fluorescence; vehicle wells 0%, saturating PEA agonist 100%; Q96RJ0; 0.99% of 360,000 active; activation, % at 3 µM;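 active means activation above the mean activation of all test compounds in the run plus 3 SD, cut at about 38% in these data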
Target sequence (Q96RJ0 whole entry, looked up): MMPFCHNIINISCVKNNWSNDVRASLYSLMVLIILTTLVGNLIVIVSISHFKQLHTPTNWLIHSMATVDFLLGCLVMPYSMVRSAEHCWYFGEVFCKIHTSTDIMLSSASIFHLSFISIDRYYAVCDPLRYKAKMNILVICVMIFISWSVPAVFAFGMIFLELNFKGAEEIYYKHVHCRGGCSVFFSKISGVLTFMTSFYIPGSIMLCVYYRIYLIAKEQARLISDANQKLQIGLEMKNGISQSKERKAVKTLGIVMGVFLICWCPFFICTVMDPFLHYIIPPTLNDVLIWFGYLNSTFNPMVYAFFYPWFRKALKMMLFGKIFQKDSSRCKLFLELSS
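test system = CHO RD-HGA16 cells carrying human TAAR1 plus Gα16 | schedule = 17-24 h seeding, 75 min 37 °C dye, 30 min RT | compound dosing = 3 µM single concentration | control set = DMSO and PEA EC100 | replicates = n 1 | signal = Fluo-8 fluorescence, 5 s baseline then 140 s kinetic read | measure = percent activation vs PEA EC100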
TAAR1 antag = human TAAR1 antagonism. AID 624466. CHO RD-HGA16 TAAR1, Fluo-8 calcium fluorescence, antagonist. inhibition, % at 3 µM. 1.5% of 360,000 active;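 active means inhibition above a per-plate cutoff, the mean inhibition of test compounds on that plate plus 3 SD, cut at about 49% in these data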;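 further: 0% = DMSO plus EC80 beta-PEA response and 100% = DMSO alone without agonist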
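Test system: hTAAR1-expressing CHO RD-HGA16 cells, Gα16-coupled; Probe or stimulus: EC80 β-phenethylamine stimulus; Compound dosing: single nominal final test compound concentration of 3 µM; Timing: 140 s kinetic read after compound, 140 s after agonist; Signal: Fluo-8 calcium-sensitive fluorescence; Measure: % inhibition of agonist calcium response; Controls: DMSO and EC80 PEA controls.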
OX1R antag-2 = OX1R (human) antagonism | O43613 | inhibition, % at 6.6 µM | AID 485270 | OX1R-expressing cells, FRET antagonist read-out | 1.8% of 330,000 active; in the data active means inhibition mostly above about 38%, no sharp cut-off; inactive means mostly below about 40%;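 further: 0% = agonist challenge alone and 100% = reference antagonist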
TAAR1 ag confirm = confirmation of human TAAR1 agonists. shares compounds with TAAR1 agonist. CHO RD-HGA16 TAAR1, Fluo-8 calcium fluorescence; scaled: DMSO 0%, maximal phenethylamine 100%. activation, % at 3 µM. 82% of 2,400 active. AID 651783;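 active means activation above a cutoff set at the run's mean compound activation plus 3 SD, cut at about 39% in these data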
Ga16 nonsel ag = counter-screen for TAAR1 agonists: nonselective agonists in parental cells; 50% of 2,400 active; shares compounds with TAAR1 agonist; activation, % at 3 µM; AID 651787; CHO-Ga16 parental, Fluo-8 calcium fluorescence; normalized to maximal ATP response, DMSO zero;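 active means activation above the run cutoff, the mean activation over all tested wells plus 3 SD, cut at about 12% in these data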;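 further: 0% = DMSO wells and 100% = maximal ATP response on the peak over basal ratio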
TAAR1 desens = TAAR1 response desensitization, agonist counter-screen; shares compounds with TAAR1 agonist; CHO RD-HGA16 hTAAR1, Fluo-8 calcium, beta-PEA response inhibition; inhibition, % at 3 µM; 46% of 2,400 active; AID 651951;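 active means inhibition above the run cutoff, the mean inhibition of all test compounds plus 3 SD, cut at about 49% in these data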;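 further: beta-PEA stimulus applied at its EC80; loss of beta-PEA calcium signal after compound pretreatment read as receptor desensitization; 0% = DMSO with beta-PEA at EC80 and 100% = DMSO alone without agonist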
Ga16 nonsel ant = counter-screen for TAAR1 agonists: nonselective Ga16 antagonists; 39% of 2,400 active; AID 651952; shares compounds with TAAR1 agonist; CHO-Ga16 ATP-induced calcium, Fluo-8 fluorescence; inhibition, % at 3 µM;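 active means inhibition above the plate's mean compound inhibition plus 3 SD, computed per plate, cut at about 22% in these data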;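 further: 0% = EC80 ATP with DMSO and 100% = DMSO wells without ATP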
Active calls of the source: *; · = no result shown. Hits are enriched below; roughly 3.9% of the tested compounds scored in any of these assays.

SMILES | OX1R antag-1 | CHO parental Ca | TAAR1 agonist | TAAR1 antag | OX1R antag-2 | TAAR1 ag confirm | Ga16 nonsel ag | TAAR1 desens | Ga16 nonsel ant
O=C(NC(=S)NNC(=O)c1cc2ccccc2cc1O)c1ccco1 | -2 | -11 | 75* | 2 | 53 | 44* | 37* | 24 | 25*
COC(=O)[C@]12C[C@H](CC(=O)NCCCCc3ccccc3)C(=O)N(CCC3=CCCCC3)C1=C[C@H](C(C)(C)C)O[C@@H]2C | · | · | 1 | -21 | · | · | · | · | ·
COc1ccc(C(=O)NNC(=S)NC(=O)c2cc(-c3ccccc3)nc3ccccc23)cc1 | -3 | -10 | 128* | 88* | 26 | 122* | 94* | 95* | 73*
COCCN(C(=O)COC(=O)C1CC1C)c1c(N)n(Cc2ccccc2)c(=O)[nH]c1=O (stereo unspecified) | -12 | 3 | 1 | -21 | 9 | · | · | · | ·
NC(Cc1ccc(C(F)(F)F)cc1)c1csc(Nc2cc(Oc3ccccc3)ncn2)n1 (stereo unspecified) | · | · | 48* | 9 | · | 38* | 21* | 43 | 38*
NC(COCc1ccccc1)c1csc(NC(=O)Nc2cccc(Cl)c2)n1 (stereo unspecified) | · | · | 58* | 43 | · | 51* | 22* | 47 | 41*
Cc1cc(C)c(S(=O)(=O)NCCc2ccccc2)c(C)c1 | -9 | -13 | 46* | 0 | 22 | 52* | 0 | 29 | 13
CCN=C1NC(c2ccc(Cl)cc2)C(C(=O)OC)=C(C)N1Cc1cccc(C(F)(F)F)c1 (stereo unspecified) | · | · | 56* | 74* | · | 65* | 35* | 82* | 59*
COc1ccccc1/C=C/C(=O)N1CCN(S(=O)(=O)c2cccs2)CC1 | -33 | -16 | 4 | 25 | 4 | · | · | · | ·
CCCCCCCCCCCCCCC(O)C[N+](C)(CCO)CCO (stereo unspecified) | · | · | 54* | 77* | · | 18 | 4 | 36 | 30*
COc1cc(C(=O)NC(=S)NNC(=O)[C@H]2C[C@@H]2c2ccccc2)cc(OC)c1OC | -19 | -7 | 74* | -7 | 6 | 37 | 43* | 24 | 14
c1ccc(SCCOCCN2CCc3ccccc3C2)cc1 | -22 | -14 | 50* | -20 | 1 | 62* | 0 | 15 | 4
COC(=O)C1=C(C)NC2=C(C(=O)CC(C)(C)C2)C1c1cn(Cc2ccc(Br)cc2)nc1-c1ccccc1 (stereo unspecified) | 13 | -4 | · | · | 37 | · | · | · | ·
CC(=O)Nc1ccc(S(=O)(=O)N(C)c2ccc(OCCOc3ccccc3F)cc2)cc1 | 20 | 14 | 12 | 47 | 1 | · | · | · | ·
CC1CC1C(=O)OCC(=O)N(C)c1c(N)n(Cc2ccccc2)c(=O)[nH]c1=O (stereo unspecified) | -9 | 12 | 51* | -20 | 14 | 4 | 14* | 3 | 9
O=C(Nc1ccc2c(c1)OCCO2)C1CCCN(S(=O)(=O)c2cccc3nsnc23)C1 (stereo unspecified) | -20 | -9 | 12 | 22 | 11 | · | · | · | ·
NS(=O)(=O)c1cccc(NC(=O)CC2(CC(=O)O)CCCC2)c1 | -9 | 7 | 0 | -11 | 3 | · | · | · | ·
CCOC(=O)c1ccc(NC(=O)c2ccc(NC(=O)c3ccccc3)cc2)cc1 | -21 | -10 | -2 | 17 | 10 | · | · | · | ·
O=C(CC1C(=O)NCCN1CCCc1ccccc1)NCCc1ccccc1F (stereo unspecified) | -1 | -30 | 75* | 44 | 3 | 93* | 1 | 72* | 0
CCN1CCN(C(=O)c2cc3c(s2)-c2ccccc2S(=O)(=O)C3)CC1 | -11 | -1 | 2 | -9 | 23 | · | · | · | ·
O=C(CNC(=O)c1ccccc1C(=O)O)c1ccccc1 | -19 | 6 | 71* | 30 | 6 | 78* | 6 | 47 | 8
CC(=O)c1ccc(NS(=O)(=O)c2cccc3cccnc23)cc1 | · | · | 1 | -12 | · | · | · | · | ·
COc1ccc(Br)cc1CSC(=N)N | -14 | -9 | 46* | 16 | 16 | 71* | 4 | 42 | 9
CCOC(=O)C[C@@H]1OC[C@H](Cc2ccccc2)N1S(=O)(=O)c1ccc(C)cc1 | · | · | 0 | -10 | · | · | · | · | ·
CCCS(=O)(=O)NC(=O)C1(C)CCCN(C(=O)c2cc(C)n(C(C)(C)C)n2)C1 (stereo unspecified) | · | · | 2 | 5 | · | · | · | · | ·
SMILES | OX1R antag-1 | CHO parental Ca | TAAR1 agonist | TAAR1 antag | OX1R antag-2 | TAAR1 ag confirm | Ga16 nonsel ag | TAAR1 desens | Ga16 nonsel ant
CC(=O)N1CCC(C(=O)N2c3ccccc3N=C(c3ccc4c(c3)OCO4)C2C(=O)Nc2c(C)cccc2C)CC1 (stereo unspecified) | · | · | 0 | 5 | · | · | · | · | ·
COc1cccc(Nc2nc(NCCO)c3ccccc3n2)c1 | -9 | -17 | 50* | 34 | 25 | 80* | 2 | 60* | 2
Nc1sc2c(c1C(=O)NCCc1ccccc1)CCC2 | -36 | -6 | 54* | 29 | 5 | 81* | 3 | 61* | 7
CC1=CC(C)(C)N(C(=O)c2ccccc2)c2ccc(C)cc21 | · | · | 65* | 52* | · | 71* | 42* | 69* | 52*
COc1ccc(CC(N)c2csc(Nc3ccc(C(=O)c4ccccc4)cc3)n2)cc1 (stereo unspecified) | · | · | 51* | 33 | · | 39* | 27* | 31 | 38*
COC(=O)[C@]12C[C@H](CC(=O)N3CCOCC3)C(=O)N(Cc3ccccc3)C1=C[C@H](C(C)(C)C)O[C@@H]2C | · | · | 1 | -9 | · | · | · | · | ·
C#CCOc1ccc(/C=C2/C(=O)NN(c3ccc(F)cc3)C2=O)cc1OC | -2 | -2 | 99* | 14 | -7 | 92* | 55* | 44 | 18
O=C(NNc1nc2ccccc2s1)c1ccccc1F | 5 | -12 | 2 | -9 | 5 | · | · | · | ·
Clc1ccc(-c2ccc(C=Nc3ccc(N4CCOCC4)cc3)o2)cc1 | -9 | -10 | 54* | -2 | 32 | 27 | 15* | 16 | 18
CNc1cncc(-c2ccc(OCCCN(C)C)nc2)n1 | · | · | 2 | -9 | · | · | · | · | ·
NC(Cc1ccc(F)cc1)c1csc(Nc2nccc(C(F)(F)F)n2)n1 (stereo unspecified) | · | · | 72* | 27 | · | 86* | 54* | 56* | 55*
